Screening results as filed in PubChem BioAssay.
Compounds with a hit are over-represented: about 0.41% of the library has one in this group of screens.
T cell HTS: modulators of CD8 T cell-vesicle binding, primary screen, mouse 2C CD8+ T cells, flow cytometry | 2C CD8+ T cell-vesicle binding; hits give low values | response (vesicle binding), % at 7 µM | 330,000 tested, 0.068% active | AID 2052, 2009;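 active means response, share of CD8 T cells binding vesicles, and their 90th percentile fluorescence all below set limits, cut at about 80% in these data, passing the limit was not always enough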;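 further: values below 100% mean blocked vesicle binding to the CD8+ T cells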
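Assay system: 2C TCR transgenic mouse naive CD8+ T cells, MACS-purified | Read-out: CD8+ gate FL2 mean fluorescence as % of same-row positive control | Signal: High-throughput flow cytometry with anti-B7-1 and anti-CD8 staining | Timing: Binding step 1.5 h, 37 °C, antibody labelling 20 min, ice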
S1P3 antag: S1P3 receptor antagonists, primary screen, cell-based; 170,000 tested, 0.27% active; Sphingosine 1-phosphate receptor 3 (Homo sapiens), Q99500; CHO S1P3 NFAT-BLA reporter, FRET fluorescence, antagonist mode; inhibition, % at 4.98 µM;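 active means inhibition above the plate cutoff, the mean inhibition of test wells on that plate plus 3 SD, cut at about 28% in these data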;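 further: cells challenged with S1P at its EC80 of 0.8 µM; blue over green emission ratio from cleaved BLA substrate after 4 h stimulation; 0% = S1P-stimulated wells and 100% = unstimulated DMSO-only wells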
Target sequence (Q99500 whole entry, looked up): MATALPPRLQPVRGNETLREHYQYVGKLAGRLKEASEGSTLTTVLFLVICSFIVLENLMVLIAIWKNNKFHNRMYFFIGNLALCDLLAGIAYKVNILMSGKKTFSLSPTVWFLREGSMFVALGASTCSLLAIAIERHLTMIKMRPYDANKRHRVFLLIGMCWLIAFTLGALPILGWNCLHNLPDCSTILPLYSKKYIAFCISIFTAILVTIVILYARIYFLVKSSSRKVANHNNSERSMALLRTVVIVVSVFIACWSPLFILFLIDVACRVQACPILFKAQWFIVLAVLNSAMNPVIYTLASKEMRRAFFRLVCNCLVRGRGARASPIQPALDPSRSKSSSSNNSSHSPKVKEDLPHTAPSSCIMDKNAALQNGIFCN
CR mimetic SO: reduction of superoxide in aged yeast, primary screen, HTS. S. cerevisiae aged cells, superoxide DHE fluorescence; hits give low values. 330,000 tested, 0.18% active. superoxide response (% of plate mean), % at 10 µM;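 active means superoxide response under a set limit, about three screen SD below normal, cut at about 65% in these data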;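 further: yeast aged for seven days with compound at 30 °C before DHE staining; 100% = average MFI of all compound-treated wells on the plate with controls excluded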
Superoxide pick: superoxide lowering in aged yeast cells, confirmation, cherry picked compounds; shares compounds with CR mimetic SO; S. cerevisiae aging, superoxide DHE fluorescence; hits give low values; superoxide response (% of plate), % at 10 µM; 850 tested, 1% active;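 active means superoxide signal below 65% of the plate average of sample wells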;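 further: cells aged with compound for 7 days at 30 degrees C before staining; 100% equals mean DHE fluorescence of all compound wells on the plate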
DHE fluor count: DHE quenching or ROS scavenging interference in aged yeast, artefact control for yeast caloric restriction mimetic project, S. cerevisiae BY4741, flow cytometry; shares compounds with CR mimetic SO; DHE fluorescence; hits give low values; fluorescence response, % at 10 µM; 850 tested, under 10 active; AID 435000, 2010;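 active means fluorescence response below 15%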;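 further: percent of the mean fluorescence averaged over all compound wells on the plate; lower means stronger quenching of DHE signal or ROS scavenging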
Active calls of the source: *; i = inactive; x = not tested or not shown.

SMILES | T cell HTS | S1P3 antag | CR mimetic SO | Superoxide pick | DHE fluor count
CCS(=O)(=O)N1CCN(C(=O)c2cc(OC)cc(OC)c2)CC1 | 589 | 0 | 93 | x | x
CCOc1ccccc1NC(=O)COC(=O)CC(C)(C)CC1=NS(=O)(=O)c2ccccc2N1 | 319 | x | 58* | 106 | 110
CN(CCNC(=O)C1CCCN(c2ncnc3c2nc2n3CCCCC2)C1)Cc1ccccc1 (stereo not given) | 280 | x | 90 | x | x
C=CCn1c(SCC(=O)Nc2ccc3c(c2)OCCO3)nnc1-c1ccco1 | x | -11 | 92 | 104 | 102
O=C(N/N=C/c1ccco1)c1[nH]ncc1Br | 434 | x | 61* | 96 | 93
Cc1cc2oc(=O)cc(CN3CCOCC3)c2cc1Cl | 158 | x | 83 | x | x
NC(=O)C1CCN(C(=O)c2cc3ccccc3cc2O)CC1 | 280 | x | 92 | x | x
O=S(=O)(NCc1ccccn1)c1ccccc1 | 587 | x | 104 | x | x
CCCC(C(=O)NCCC(C)C)N(Cc1ccccc1Cl)C(=O)c1snc(C(N)=O)c1N (stereo not given) | 330 | x | 86 | x | x
CCN(Cc1cnn(C)c1)C(=O)c1ccc2nc(Cc3cccc(Cl)c3)oc2c1 | 313 | x | 84 | x | x
CSc1ccc(/C=C(\C#N)C(=O)NC2CCCCC2)cc1 | 239 | -7 | 60* | 102 | 91
CCOC(=O)N1CCN(C(=O)c2nn(C)c3c2CSc2ccccc2-3)CC1 | 533 | x | 99 | x | x
COc1ccc(NC(=O)CSc2nnc(-c3ccccc3)n2N)cc1 | 436 | x | 104 | x | x
CC1CC(C)CN(C(=O)CN2C(=O)NC3(CCCCCCC3)C2=O)C1 (stereo not given) | 503 | x | 105 | x | x
CCOC(=O)NC(=O)/C(C#N)=N\Nc1cccc(Cl)c1 | 174 | -3 | 107 | x | x
COc1ccc2nc3ccccc3nc2c1NC(=O)c1ccccc1Cl | 193 | -13 | 53* | 80 | 93
CC(C)Cn1cc(C(=O)NCc2cccs2)c2c3ccccc3n(C)c2c1=O | 256 | 30 | 62* | 125 | 119
O=C(CN1CCN(c2ccccn2)CC1)Nc1ccc(F)cc1F | 6 | x | 90 | 91 | 100
Cc1cccc(N2CCN(C(=O)c3ccc(N4CCCC4=O)cc3)CC2)c1C | 406 | -17 | 107 | x | x
CC(=O)c1cnc2c(-c3ccc(Cl)cc3)cnn2c1C | 247 | x | 105 | x | x
Nc1nonc1-c1nc2ccccc2n1CC(=O)Nc1ccccc1 | 198 | 2 | 100 | x | x
CC(NC(=O)c1cccc(F)c1)C(c1cccs1)N1CCN(C)CC1 (stereo not given) | 532 | -8 | 82 | x | x
CCC(C)(C)c1ccc(OCCCC[n+]2ccc(C)cc2)c(C(C)(C)CC)c1 | 158 | -15 | 61* | 100 | 96
O=C(NCCCN1CCCC1=O)c1ccc(NS(=O)(=O)c2ccc(F)cc2)cc1 | 717 | x | 95 | x | x
COc1ccccc1OCC(=O)Nc1cc(Cl)ccc1N1CCCCC1 | 299 | x | 94 | x | x
SMILES | T cell HTS | S1P3 antag | CR mimetic SO | Superoxide pick | DHE fluor count
O=C1C(c2ccccc2)=[N+]([O-])c2ccccc21 | 522 | x | 57* | 81 | 95
CCCCN(C)CC(O)Cn1cc(/C=C/C(=O)c2ccc(OCC)cc2)c2ccccc21 (stereo not given) | 154 | x | 98 | x | x
Cc1cc(N)n2nc(-c3ccccc3)c(-c3ccccc3)c2n1 | 257 | x | 106 | 100 | 93
CCN1/C(=C/c2ccc3ccccc3[n+]2CC)C=Cc2ccccc21 | 332 | x | 109 | x | x
NC(=NC(=O)c1cccc(C(F)(F)F)c1)c1ccc(C(F)(F)F)cn1 | 436 | -17 | 105 | x | x
CCCCn1c(N)c(N(CC(C)C)C(=O)COC(=O)Cc2cccc(OC)c2)c(=O)[nH]c1=O | 221 | x | 94 | x | x
CCc1ccc2oc(C(=O)N3CCN(c4ccccc4OC)CC3)cc(=O)c2c1 | 166 | x | 62* | 106 | 95
CCn1c(C)nnc1SCC(=O)Nc1ccc(C(C)=O)cc1 | 417 | x | 59* | 91 | 98
Cc1cc(C)cc(NC(=O)COC(=O)CCCC2=NS(=O)(=O)c3ccccc3N2)c1 | 548 | -12 | 93 | x | x
CN(C)c1ccc(C(C(=O)NCC2CCCO2)N(Cc2ccccc2)C(=O)c2snc(C(N)=O)c2N)cc1 (stereo not given) | 422 | x | 84 | x | x
CN(C)S(=O)(=O)c1ccc(N2CCOCC2)c(C(=O)O)c1 | 494 | x | 103 | x | x
COc1ccc(-c2c(-c3cc(OC)cc(OC)c3)n(C)c3ccc(-c4ccc(SC)cc4)cc23)cc1 | 441 | x | 65* | 97 | 96
COc1ccc(NC(=O)CSc2nc(SC)ns2)cc1 | 189 | x | 102 | x | x
NS(=O)(=O)c1ccc(NS(=O)(=O)c2ccc(Br)cc2)cc1 | 223 | x | 91 | 102 | 90
COc1c(C)cc(S(=O)(=O)N2CCCC2)c(C)c1C | 208 | x | 109 | 97 | 95
Cc1cccc(NS(=O)(=O)c2cc(C(=O)N3CCN(C)CC3)ccc2C)c1 | 302 | x | 64* | 110 | 104
Cc1cccc(C)c1NC(=O)c1cccc2c1C(=O)N(C1CCCCC1)C2 | i | x | 129 | x | x
COc1ccc(NC(=O)CCCn2c(=S)[nH]c3ccccc3c2=O)cc1 | 506 | x | 97 | x | x
COc1ccc(Cl)cc1NC(=O)CN(C)C(=O)CCc1nc2ccccc2c(=O)[nH]1 | 276 | x | 115 | x | x
COc1ccc(CCC(=O)OCC(=O)NC(=O)c2ccc(Cl)cc2)cc1 | 508 | x | 85 | x | x
COC(=O)[C@H](Cc1ccccc1)NC(=O)[C@@H](N)CC(=O)OCc1ccccc1 | 76 | x | 65* | 94 | 101
O=C1C(=O)c2ccc(-c3ccccc3)cc2-c2ccccc21 | 210 | x | 111 | x | x
Cc1ccc(N2CCN(C(=O)c3ccccc3F)CC2)c(C)c1 | 867 | 6 | 92 | 99 | 103
COc1cccc(/C=C2\SC(=S)N(CCC(=O)NNC(=O)c3ccccc3OC)C2=O)c1 | 830 | x | 87 | x | x
CC(C)(C)c1ccc(-n2ncc3c2CCCC3NC(=O)c2csnn2)cc1 (stereo not given) | 532 | x | 58* | 101 | 104
SMILES | T cell HTS | S1P3 antag | CR mimetic SO | Superoxide pick | DHE fluor count
O=C(COc1cc(F)ccc1[N+](=O)[O-])Nc1ccc(N2CCCCC2)cc1 | 153 | x | 94 | x | x
COc1cc(OC)cc(-c2nnc(SCC(=O)N(C(C)C)C(C)C)o2)c1 | 476 | -18 | 85 | 102 | 92
Cc1cccc(NC(=O)c2nc[nH]c2C(=O)NC2CCN(C(=O)OC(C)(C)C)CC2)c1 | 48 | x | 143 | x | x
CCOC(=O)c1csc(NC(=O)c2cccs2)n1 | 228 | x | 88 | x | x
CCOc1ccc(/C=C(\C#N)C(=O)c2c(C)[nH]c3ccccc23)cc1OC | 170 | -16 | 103 | x | x
Cc1cccc(Cn2c(=O)n(Cc3ccco3)c(=O)c3ccccc32)c1 | 251 | -25 | 89 | x | x
COc1cc(NC(=O)CN2CCN(c3ccccn3)CC2)cc(OC)c1OC | 260 | x | 100 | 100 | 93
O=C(CN1CCN(c2ccccn2)CC1)Nc1ccc(OC(F)(F)F)cc1 | 343 | x | 109 | 94 | 111
COc1ccc(CCNC(=O)CCNS(=O)(=O)c2cccc(Cl)c2)cc1OC | 260 | 8 | 59* | 92 | 112
